# Results published in PubChem BioAssay AID465 (The Scripps Research Institute Molecular Screening Center, 2006).
# Screen size: about 62,000 compounds; about 130 (0.21%) were called active.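 Rule for the calls: active = inhibition above the mean of all tested compounds plus 3 SD (cut at about 40% in these data); inactive = the rest.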 The sample as a whole holds a higher share of actives than the screen did.
# Experiment: lowered NF-kB luciferase signal in HEK293 cells – cell-based, HEK-293 luciferase reporter, PMA/ionomycin, luminescence, antigen receptor NF-kB inhibitor project, primary screen (AID 465);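 note: 0% = stimulated DMSO wells and 100% = 10 µM reference inhibitor 5653914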
# Details: HEK-293 NF-kB luciferase reporter, at 3 µM, stronger effect = higher value
# Method in brief: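 Material: HEK-293 cells with stable firefly luciferase reporter driven by four HIV NF-kB elements / Also added: PMA plus ionomycin mix as NF-kB-activating stimulus / Compound dosing: 3 µM once, 0.30% DMSO / Times: 1 h pretreatment, 16 h stimulation, 37 °C / Signal: luminescence / Evaluation: per-plate % inhibition versus controls / Benchmarks: DMSO and 10 µM reference inhibitor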
row,Compound,inhibition
1,CC(C)(C)NC(=O)Cn1nnc(-c2ccccc2Cl)n1,-10.7% (inactive)
2,CCOc1cc(C(=O)N2CCc3cc(OC)c(OC)cc3C2)ccc1OC(F)F,31.7% (inactive)
3,O=C(O)CCC(=O)Nc1ccc(N2CCOCC2)cc1,7.6% (inactive)
4,CC(=O)Oc1ccc(C(=O)Nc2nccs2)cc1,11.8% (inactive)
5,Cc1cccc2cc(CN(Cc3cccs3)C(c3nnnn3C3CCCC3)C(C)C)c(=O)[nH]c12 (stereo not drawn),42% (active)
6,COc1ccc(-c2nnn(Cc3nc(N)nc(N4CCCCC4)n3)n2)cc1,10.9% (inactive)
7,Cc1cc(C)cc(OCc2nnc(SCC(=O)OC3CCCCC3)o2)c1,17.6% (inactive)
8,CC(=O)c1c(C)n([O-])c2ccccc2[n+]1=O,12.7% (inactive)
9,CCOc1ccc(OCC)c(NC(=O)C2CCN(S(=O)(=O)c3c(C)noc3C)CC2)c1,15.5% (inactive)
10,O=S(N1CCCCCC1)C12CC3CC(CC(C3)C1)C2 (stereo not drawn),19.1% (inactive)
11,CCOc1ccc(OCC)c(NC(=O)C(NS(=O)(=O)c2ccc3c(c2)oc(=O)n3C)C(C)C)c1 (stereo not drawn),12.5% (inactive)
12,CCCn1cc(SCC(N)=O)c2ccccc21,2.8% (inactive)
13,CCCCc1nc2c(=O)[nH]c3ccccc3c2o1,7.6% (inactive)
14,CCN(CC)CCCN1C(=O)C(=O)/C(=C(/O)c2c(C)nc3ccccn23)C1c1ccc(C)o1 (stereo not drawn),13.6% (inactive)
15,COc1ccc(OC)c(NC(=O)CSc2nc3cccnc3n2C)c1,18.9% (inactive)
16,CCCCNc1nc2ccccc2nc1NS(=O)(=O)c1cccs1,3.3% (inactive)
17,CC(Sc1nncn1C)C(=O)Nc1ccccc1-c1ccccc1 (stereo not drawn),14.4% (inactive)
18,C=CCNC(=O)c1cc(-c2ccccc2O)on1,-6.4% (inactive)
19,CC(=O)Nc1ccc(NS(=O)(=O)c2cc(C)sc2C)cc1,11.3% (inactive)
20,CC(CCO)Nc1nc2c([nH]1)c(=O)n(C)c(=O)n2C (stereo not drawn),22.2% (inactive)
21,CCOC(=O)c1cccc(NC(=O)C2CCCN(S(=O)(=O)c3cnc[nH]3)C2)c1 (stereo not drawn),11.6% (inactive)
22,Cc1[nH]c2ccc(S(N)(=O)=O)cc2c1C,14.3% (inactive)
23,COc1cc(OC)cc(C(=O)Nc2ncc3c(n2)CC(C)(C)CC3=O)c1,18.8% (inactive)
24,Cc1ccc(-c2noc(CCC(=O)Nc3ccccc3N3CCN(C)CC3)n2)cc1,-2% (inactive)
25,O=C1NC(c2ccncc2)Nc2sc3c(c21)CCCC3 (stereo not drawn),8% (inactive)

row,Compound,inhibition
1,Cc1c(C(=O)N2CC(C)OC(C)C2)sc2nc(-c3ccccc3)cn12 (stereo not drawn),-1.4% (inactive)
2,O=C(NCc1ccco1)C1CCCN(S(=O)(=O)c2cccc3nonc23)C1 (stereo not drawn),0.7% (inactive)
3,N#CC1=C(N)OC2=C(C(=O)CCC2)C1C1CC=CCC1 (stereo not drawn),16.6% (inactive)
4,Cc1ccc(C(=O)Nc2nnc(-c3ccncc3)s2)o1,7.3% (inactive)
5,CCn1nnc(NC(=O)c2c(OC)cccc2OC)n1,10.1% (inactive)
6,O=S(=O)(NCc1cccnc1)c1ccc(Br)s1,10.6% (inactive)
7,O=c1cccc(-c2ccc(Br)cc2)o1,10.6% (inactive)
8,O=C(NC1CCCCC1)C1CCCN(S(=O)(=O)c2cccs2)C1 (stereo not drawn),10.2% (inactive)
9,CCNC(=O)CCc1nc(-c2ccc(C(C)(C)C)cc2)no1,79.1% (active)
10,COc1ccc(-c2nnn(CC(=O)N(CCO)C(C(=O)NC3CCCC3)c3ccc(F)cc3)n2)cc1 (stereo not drawn),24% (inactive)
11,COc1ccc2c(Cl)c(-c3nnco3)sc2c1,26.5% (inactive)
12,COc1ccc(O)c(C(=O)c2cnc3onc(C(C)C)c3c2)c1,8.8% (inactive)
13,CCN(CC)C(=O)N1CCN(C(=O)c2ccc(C)cn2)CC1,4.3% (inactive)
14,Cc1cc(C(=O)OCC(=O)NCc2ccco2)c(C)n1-c1ccccc1,41.7% (active)
15,Cc1ccccc1CSCC(=O)NC(=O)NC(C)(C)C,-1.2% (inactive)
16,Nc1ccc(-n2nncc2-c2ccco2)cc1,4% (inactive)
17,CCOc1ccc(OCc2ccc(C(=O)Nc3cccc(C)n3)o2)cc1,-17.7% (inactive)
18,Cc1ccc(-c2cc(C(F)(F)F)n3nc(C(=O)N4CCCC4)cc3n2)cc1,13.3% (inactive)
19,COC(=O)NC1(C(F)(F)F)NC(=O)N(C2CCCCC2)C1=O (stereo not drawn),9.8% (inactive)
20,COc1cc(Cl)c(C)cc1NC(=O)CSc1nnc(-c2ccco2)n1CC(C)C,14.8% (inactive)
21,COC(=O)[C@H](C)NC(=O)Nc1ccc(OC(F)(F)F)cc1,11.6% (inactive)
22,CCOC(=O)N1CCN(S(=O)(=O)c2ccc(C(=O)Nc3ccc(F)cc3F)cc2)CC1,17.4% (inactive)
23,CC1CN(C(=O)CN2C(=O)NC(C)(c3ccccc3)C2=O)CC(C)O1 (stereo not drawn),6.5% (inactive)
24,Cc1nnc(Sc2nc3c(c(=O)[nH]c(=O)n3C)n2Cc2ccccc2)s1,-1.3% (inactive)
25,Cc1ccc2nc(S(=O)(=O)O)[nH]c2c1,13.2% (inactive)

row,Compound,inhibition
1,Cc1cc(Cl)c(S(=O)(=O)NCCC(=O)O)cc1OCC(N)=O,1.4% (inactive)
2,COc1ccc(C)cc1NC(=O)c1[nH]c(C)c(C(C)=O)c1C,8.7% (inactive)
3,CCOC(=O)N1CCN(C(=O)COc2ccc(Br)cc2)CC1,3.3% (inactive)
4,Cn1c(=O)n(C)c2cc(C(=O)Nc3ccc4c(c3)OCO4)ccc21,40.7% (active)
5,CCC(C)(C)n1nnnc1C(c1ccccc1OC)N1CCSCC1 (stereo not drawn),9.6% (inactive)
6,CCOC(=O)CNC(=O)c1nn(-c2cccc(OC)c2)c(=O)c2ccccc12,5.1% (inactive)
7,CC1(C)CC(=O)C2=C(C1)NCN(CCCN1CCOCC1)C2,3.7% (inactive)
8,CCCN1C2=C(C(=O)CCC2)C(c2ccc(O)c(Br)c2)C2=C1CCCC2=O,-2.4% (inactive)
9,Cc1nc2c(-c3ccc(F)cc3)c(C)nn2c(C)c1CCC(=O)N1CCN(c2ccccn2)CC1,0.2% (inactive)
10,CC1CCCN(Cc2nc3c(c(=O)n(C)c(=O)n3C)n2Cc2cccc3ccccc23)C1 (stereo not drawn),30.3% (inactive)
11,O=C(C(NS(=O)(=O)c1cccc2nsnc12)c1ccccc1)N1CCN(c2ccccn2)CC1 (stereo not drawn),10.9% (inactive)
12,CCOC(=O)CSc1nncc2ccc(OC)c(OC)c12,2% (inactive)
13,CCC1=C/C(=C\c2ccc3c(c2)OCO3)C(=O)S1,21.2% (inactive)
14,O=C(c1ccc2c(c1)OCCO2)C1CCN(S(=O)(=O)c2cccc(F)c2)CC1,6.7% (inactive)
15,CCOC(=O)N1CCC(NC(=O)Cn2cc3c(n2)CCCCC3)CC1,17.8% (inactive)
16,Cn1nnnc1SCC(=O)N1CCN(Cc2ccccc2)CC1,10.7% (inactive)
17,CC(C)CCn1c(CN(C)Cc2ccccc2)nc2c1c(=O)n(C)c(=O)n2C,10.4% (inactive)
18,CC(C)C(=O)N1CCN(CCN=CC2=C(O)CC(c3ccco3)CC2=O)CC1 (stereo not drawn),9.5% (inactive)
19,CCCCN=C(N)/C(C(=O)OCC)=C(\O)c1ccc(OC)cc1,7.4% (inactive)
20,CCOCCc1c(O)nc(SCC(=O)NCc2ccco2)[nH]c1=O,2.4% (inactive)
21,O=C(CSc1ncccn1)NC(=O)NCc1ccccc1,13.2% (inactive)
22,O=C(CN1CCN(C(=O)c2ccco2)CC1)Nc1ccc(Cl)c(C(F)(F)F)c1,3.2% (inactive)
23,O=C(c1ccco1)N1CCN(C(=O)c2ccc(COc3ccc(F)cc3)o2)CC1,7% (inactive)
24,C=CCC(NCCCO)c1cccc(OC)c1OC (stereo not drawn),7.1% (inactive)
25,Cc1nc2ccc(S(=O)(=O)NCC(=O)O)cc2s1,-0.6% (inactive)

row,Compound,inhibition
1,CCCn1c(SCC(=O)Nc2cccc(C(=O)OCC)c2)nnc1-c1ccoc1C,-4.2% (inactive)
2,Cc1ccsc1C(=O)OCC(=O)c1cc2ccccc2o1,3.8% (inactive)
3,Cn1c(=O)c2c(nc(SCCNS(=O)(=O)c3ccccc3)n2C)n(C)c1=O,11.9% (inactive)
4,Cc1ccc(OS(=O)Nc2cccc3nccnc23)cc1 (stereo not drawn),8.8% (inactive)
5,COCc1[nH]nc2c1C(C1C=CCCC1)C(C#N)=C(N)O2 (stereo not drawn),-9.1% (inactive)
6,Cc1nn(-c2ccccc2)c(C)c1C(=O)OCC(=O)NC(=O)NC1CCCCC1,8.4% (inactive)
7,CNC(=O)CSc1nnc(CCc2ccccc2)n1-c1ccccc1,11.6% (inactive)
8,CC(=O)OC(C(=O)NCCc1ccccc1)c1cccnc1 (stereo not drawn),15.3% (inactive)
9,CC1(C)NC(=O)N(CCOc2cccc(Oc3ccccc3)c2)C1=O,21.8% (inactive)
10,O=C(Nc1cnccn1)c1cccnc1,14.9% (inactive)
11,CC(C)Cc1ccc(S(=O)(=O)N2CCN(C(=O)c3ccco3)CC2)cc1,9.1% (inactive)
12,Cc1cc(C)c(NC(=O)CS(=O)CC(=O)Nc2cccnc2)c(C)c1 (stereo not drawn),18.1% (inactive)
13,O=C(O)c1cccc2c1C(=O)N(C1CCCCC1)C2,8.4% (inactive)
14,O=C(Nc1c(C(=O)N2CCCCC2)cnn1-c1ccccc1)c1ccco1,-3.8% (inactive)
15,Cc1ccc(C)c(S(=O)(=O)N2CC(=O)Nc3ccccc32)c1,13.2% (inactive)
16,Cc1ccnc(N2CCC(C(=O)NC3CCCCCC3)CC2)n1,11.5% (inactive)
17,CCOC(=O)N1CCN(C(=O)c2cc3c(ccc4ccccc43)oc2=O)CC1,12.5% (inactive)
18,COCCNC(=O)CN(C(=O)CCC(=O)Nc1cc(C)on1)c1ccc(C)cc1C,1.1% (inactive)
19,Cc1cc(C(=O)COC(=O)c2cccs2)c(C)n1-c1c(C)n(C)n(-c2ccccc2)c1=O,20% (inactive)
20,CCn1cc(C(=O)NC2CCCCCC2)c(=O)c2cc(S(=O)(=O)N3CCCCC3)ccc21,20.8% (inactive)
21,COC(=O)Nc1ccc(S(=O)(=O)N(C)CC(F)(F)C(F)F)cc1,3.4% (inactive)
22,COCCCN1C(=O)C(=O)/C(=C(/O)c2ccc3c(c2)CC(C)O3)C1c1cccnc1 (stereo not drawn),7.3% (inactive)
23,O=C(Cc1c(F)cccc1Cl)N1CCN(C(=O)c2ccco2)CC1,10.7% (inactive)
